Source: PubChem (several laboratories)
An excerpt weighted towards active compounds, which were near 1.9% of everything screened.
Hck-Nef inh: blocks Nef-activated human Hck kinase; inhibition, % at 20 µM; actives 0.68% (n = 220,000); Recombinant Hck-YEEI plus Nef, Z-Lyte FRET kinase assay;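 active means Hck-Nef kinase inhibition above about 50%, limit read from the data; inactive means inhibition below that limit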
Runt-SMMHC FRET: blocks binding of human RUNX1 Runt domain to CBFb-SMMHC. Q01196+Q13951. Cerulean-Runt/Venus-CBFb-SMMHC FRET ratio 530/480, 1 h. inhibition, % at 20 µM. actives 0.74% (n = 220,000). AID 1434;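 active means mean inhibition across duplicate retests at 20 µM reaching about 50%, limit read from the data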;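 further: inhibitors lower the FRET ratio by blocking Runt binding to CBFb-SMMHC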
Target sequence (Q01196 whole entry, looked up, the tested form may be a part): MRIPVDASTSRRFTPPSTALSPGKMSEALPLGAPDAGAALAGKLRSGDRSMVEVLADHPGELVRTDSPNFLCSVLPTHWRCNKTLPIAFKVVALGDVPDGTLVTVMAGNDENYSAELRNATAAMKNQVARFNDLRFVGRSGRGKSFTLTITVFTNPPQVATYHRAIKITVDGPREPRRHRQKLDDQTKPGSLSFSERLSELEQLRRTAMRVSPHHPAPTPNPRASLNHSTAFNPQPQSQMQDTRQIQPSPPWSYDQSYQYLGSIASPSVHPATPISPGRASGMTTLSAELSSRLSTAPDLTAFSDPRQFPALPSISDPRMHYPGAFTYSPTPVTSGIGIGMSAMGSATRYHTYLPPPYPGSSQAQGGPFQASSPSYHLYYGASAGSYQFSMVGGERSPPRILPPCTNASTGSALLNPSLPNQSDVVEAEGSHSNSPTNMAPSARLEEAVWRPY
Target sequence (Q13951 whole entry, looked up, the tested form may be a part): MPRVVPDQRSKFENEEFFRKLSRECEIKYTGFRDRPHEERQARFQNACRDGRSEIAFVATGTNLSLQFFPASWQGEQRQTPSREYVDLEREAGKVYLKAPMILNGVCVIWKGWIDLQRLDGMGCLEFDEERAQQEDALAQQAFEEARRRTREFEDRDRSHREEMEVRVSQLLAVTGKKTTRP
RanGTP-Impb inh: disruptors of Ran-importin-beta complex formation – biochemical, FRET, CFP-Ran, YFP-importin-beta, homogeneous, primary screen; cell-free CFP-Ran/YFP-importin-beta FRET ratio; inhibition, % (test concentration not listed); actives 1.1% (n = 300,000);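 active means more than half of the replicate wells show a fall in the fluorescence ratio signal beyond about 16%, limit read from the data, passing the limit was not always enough; inconclusive means exactly half of the replicate wells pass the set limit; inactive means fewer than half of replicates pass the limit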
TbHK1 inh: T. brucei hexokinase 1 inhibition. recombinant TbHK1, G6PDH-coupled NADH A340. inhibition, % at 10 µM. actives 0.11% (n = 220,000). AID 1430;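 active means inhibition of 50% or more in the single-dose primary screen; inactive means inhibition below 50%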
Runt-CBFb FRET: inhibitors of human RUNX1 Runt domain binding to CBFb. Q01196+Q13951. Cerulean-Runt/Venus-CBFb FRET ratio 530/480, 1 h. inhibition, % at 20 µM. actives 0.46% (n = 220,000). AID 1496;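 active means inhibition over about 50% at 20 µM in the single-dose screen, limit read from the data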
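Doses: 20 µM compound in 1% DMSO | Material: Cerulean-labeled Runt domain protein | Amount: Each fluorescent fusion protein 100 nM | Schedule: Two 1 h room-temperature incubations shielded from light | Measured by: FRET fluorescence | Evaluation: Loss of energy transfer signal | Controls: Unlabeled CBFb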
Hck-Nef confirm: Hck-Nef kinase inhibition, confirmation; calls only at 10 µM; Recombinant Hck-YEEI:Nef, Z-Lyte FRET kinase assay; AID 463188; shares compounds with Hck-Nef inh; actives 28% (n = 1,300);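 active means average inhibition of at least 50%, with Z-scores no higher than 3 in both the phospho-tyrosine peptide and fluorescence counterscreens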
Numbers stand for hits; i = inactive; ? = inconclusive; nt = not tested or not shown; + = active, no number.

SMILES	Hck-Nef inh	Runt-SMMHC FRET	RanGTP-Impb inh	TbHK1 inh	Runt-CBFb FRET	Hck-Nef confirm
O=C(COc1ccc(/C=N/NC(=O)c2cc3ccccc3o2)cc1Cl)Nc1ccccc1	86	i	i	i	i	+
O=C(CNC(=O)c1ccc(F)cc1)N/N=C/c1cccnc1	nt	nt	i	nt	nt	nt
CC(C)(C)c1ccc(S(=O)(=O)N2CC(C(=O)O)Oc3ccc(Cl)cc32)cc1 (centres undefined)	nt	nt	i	nt	nt	nt
O=C(NC1CC1)c1ccc(CS(=O)c2ccc(Br)cc2)o1 (centres undefined)	nt	nt	i	nt	nt	nt
CC(C)(C)c1ccc(S(=O)(=O)NCC(=O)N2CCCC2)cc1	nt	nt	i	nt	nt	nt
N#C/C(=C\c1cc(Br)ccc1F)C(=O)NC1CC1	nt	nt	i	nt	nt	nt
O=C1SC(SCc2ccccc2Cl)=N/C1=C\c1ccc(C(=O)O)cc1	63	i	i	i	i	i
CC1(C)CC(=O)C/C(=N/Nc2nc3ccccc3s2)C1	i	i	i	i	i	nt
CCOC(=O)c1ccc(NC(=O)Cn2ncc(Cl)c(Cl)c2=O)cc1	59	i	i	i	i	+
COc1ccc(S(=O)(=O)NCCc2cn3nc(C)c(C)nc3n2)cc1C	nt	nt	i	nt	nt	nt
N#Cc1c(NCCN)nc(NCc2ccccc2)c2c1CCN(Cc1ccccc1)C2	i	nt	nt	i	i	nt
CCCOC(=O)c1ccc(NC(=O)c2c(Cl)ccc(Cl)c2OC)cc1	i	i	31	i	i	nt
O=C(N=Nc1ccc(NOC(=O)c2ccccc2Br)cc1)c1ccccc1O	68	i	i	i	i	i
O=C(N/N=C/c1c(O)n(-c2ccccc2Cl)c(=O)c2ccccc12)c1cccnc1	i	86	i	i	i	nt
CCNC(=O)CC1SC(=Nc2ccc(C)c([N+](=O)[O-])c2)N(C)C1=O (centres undefined)	nt	nt	i	nt	nt	nt
Cc1ccc2[nH]c(=O)cc(C(=O)OC(C)C)c2c1	i	i	i	i	i	nt
Cc1nn(C(=O)c2c([N+](=O)[O-])cnn2C)c(C)c1Cl	i	i	i	i	i	nt
CC1C=CCC2C(=O)N(c3ccc(OC(=O)c4cccs4)cc3)C(=O)C12 (centres undefined)	i	i	i	i	i	nt
Cc1cc(C)c(Nc2cc(S(=O)(=O)O)c(N)c3c2C(=O)c2ccccc2C3=O)c(C)c1	84	i	nt	i	i	+
O=C(Cn1nnc(-c2ccc(NC(=O)c3ccccc3F)cc2)n1)NCc1ccc(F)cc1	61	i	i	i	i	i
COc1cc(NC(=S)Nc2ccccn2)cc(OC)c1OC	81	i	i	i	i	+
Nc1ccc(C(=O)N2CCN(S(=O)(=O)c3ccc(Br)cc3)CC2)cc1[N+](=O)[O-]	nt	nt	i	nt	nt	nt
Cc1ccccc1CN1CCC(CNC(=O)C2CCCN(c3ncnc4c3nc3n4CCCCC3)C2)CC1 (centres undefined)	nt	nt	i	nt	nt	nt
COc1ccc(-c2csc(NC(=S)NC(=O)/C=C/c3ccco3)n2)cc1Br	78	i	i	i	i	i
Cc1ccc(NNc2c(C)nc3ccccc3nc2=O)cc1	149	i	i	i	i	i
SMILES	Hck-Nef inh	Runt-SMMHC FRET	RanGTP-Impb inh	TbHK1 inh	Runt-CBFb FRET	Hck-Nef confirm
Cc1ccc2nc(NCC(N)=O)nc(-c3ccccc3)c2c1	i	i	20	i	i	nt
O=C(CSc1nc2ccccc2n1CCc1ccccc1)c1ccc(O)c(O)c1	189	i	nt	i	i	+
CC(C)[C@H](CO)Nc1nc(Nc2ccc(Cl)c(C(=O)O)c2)c2ncn(C(C)C)c2n1	65	i	i	i	i	+
CC1=C(C#N)C(=O)NC(=O)/C1=C/c1ccc(-c2ccc(S(N)(=O)=O)cc2)o1	52	i	i	i	i	i
Cn1c(C(=O)NC2CCCCC2)cc2c(=O)n3ccccc3nc21	nt	nt	i	nt	nt	nt
Cc1cc(N2CCOCC2)nc(N)n1	i	i	i	i	i	nt
Nc1cc(=O)[nH]c(SCC(=O)Nc2ccc(Oc3ccccc3)cc2)n1	nt	nt	32	nt	nt	nt
COc1ccc(N2CCN(C(=O)c3ccc(COc4ccc([N+](=O)[O-])cc4)o3)CC2)cc1	nt	nt	i	nt	nt	nt
CC(=O)N1N=C(c2ccccc2)CC1c1cccs1 (centres undefined)	nt	nt	i	nt	nt	nt
Cc1cc(/C=C2\SC(=S)N(C)C2=O)c(C)n1-c1ccc(O)cc1	i	i	37	i	i	nt
O=C(/C=C/N1CCOCC1)c1ccc(-c2ccccc2)cc1	66	i	i	i	i	i
CCCCN(C)CCOc1ccccc1OCC	60	i	i	i	i	i
c1cncc(-c2csc(-c3cccnc3)n2)c1	nt	nt	i	nt	nt	nt
O=C(O)c1cc(-c2ccco2)nn1-c1cccc(Cl)c1	52	i	i	i	i	i
COc1ccc(S(=O)(=O)N2CCC(C(=O)NCc3cccnc3)CC2)cc1OC	nt	nt	i	nt	nt	nt
COc1ccc(-c2coc3c(C)c4oc(=O)c(CC(=O)O)c(C)c4cc23)cc1	nt	nt	i	nt	nt	nt
OC(CN1CCCCC1)Cn1c2ccccc2c2ccccc21 (centres undefined)	nt	nt	i	nt	nt	nt
COCc1cc(C)nc(NC2CC(C)(C)NC(C)(C)C2)c1C#N	nt	nt	i	nt	nt	nt
CN(C)c1ncc(/C=C2/C(=O)NC(=S)N(C3CCCCC3)C2=O)cn1	68	i	nt	i	i	nt
O=C(N/N=C/C1C(c2ccccc2)C1(Cl)Cl)c1cccc(Cl)c1 (centres undefined)	i	i	i	i	i	nt
Cc1nc2ccc3nc(NC(=O)c4ccc5c(c4)OCCO5)sc3c2s1	87	i	i	i	i	+
O=C(COC(=O)c1ccc(O)cc1)NCc1ccc2c(c1)OCO2	i	i	i	i	i	nt
COc1ccc(CC(=O)Nc2nn(C)c3nc4c(C)cccc4cc23)cc1	i	72.3	i	i	i	nt
Cc1nn(CCc2nn[nH]n2)c2nc(-c3ccc(C4CCCCC4)cc3)cc(C(F)(F)F)c12	71	i	i	i	i	+
Cc1ccc(S(=O)(=O)c2nc(-c3cccs3)oc2NCCCN(C)C)cc1	i	i	?	i	i	nt
SMILES	Hck-Nef inh	Runt-SMMHC FRET	RanGTP-Impb inh	TbHK1 inh	Runt-CBFb FRET	Hck-Nef confirm
Cc1nccc(-c2sc(-c3cccs3)nc2C)n1	86	i	i	i	i	i
CCCc1nnc(NC(=O)C2CCN(C(=O)C3CC(=O)N(c4ccc(C)cc4)C3)CC2)s1 (centres undefined)	nt	nt	i	nt	nt	nt
COCCOC(=O)c1c(NC(=O)CN2CCc3ccccc32)sc(C(N)=O)c1C	i	i	i	i	i	nt
CC1CCCN(C(=O)COC(=O)c2ccc3[nH]c4c(c3c2)CCCC4)C1 (centres undefined)	nt	nt	i	nt	nt	nt
CCOC(=O)c1nc(Nc2ccc(Nc3ccccc3)cc2)c2ccccc2n1	94	i	i	i	nt	i
C=CCN1C(=O)/C(=C2/Sc3ccccc3N2C)SC1=Nc1c(C)n[nH]c1C	i	i	i	i	i	nt
O=C(/C=C/c1ccc(Br)o1)Nc1nnc(C2CC2)s1	57	i	i	i	i	+
